Experimental findings from ChEMBL document CHEMBL1125033, “Structure-activity relationship of antiestrogens. Phenolic analogues of 2,3-diaryl-2H-1-benzopyrans” (J Med Chem, 1990) are described below.

Experiment [1] addresses T1, Estrogen receptor (Rattus norvegicus) (UniProt P06211+Q62986).
The subject of experiment [2] is Anti-estrogen binding site (AEBS) (Rattus norvegicus). Kind of experiment: Relative binding affinity against Antiestrogen binding site(AEBS).
Experiment [3] deals with T1, Estrogen receptor (Rattus norvegicus). Kind of experiment: Relative binding affinity against estrogen receptor(ER). It counts as protein assay. In outline: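 Uterine cytosol from immature rats primed s.c. with 0.1 μg E₂ 24 h before sacrifice, one uterine equivalent per mL TEA buffer (pH 7.4, 7% DMF). Incubated 18-20 h at 4 °C with ³H-E₂ (5 × 10⁻⁹ M) and competitor at 10⁻⁴–10⁻⁹ M, in triplicate. Charcoal-dextran separation for 20 min, then scintillation counting.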

The target is the same in experiment [4]. The source holds these as a separate data set.

`COc1ccc2c(c1)OC(c1ccc(OCCN3CCCCC3)cc1)C(c1ccccc1)=C2` (stereo not given): the Mean weight in experiment [1] came to 43.1 mg; in experiment [4] it was 22.6 mg. For the same molecule, the relative binding affinity (RBA) worked out at 21 in experiment [2] and 0.02 in experiment [3].

For `C1=C(c2ccccc2)C(c2ccc(OCCN3CCCCC3)cc2)Oc2ccccc21` (stereo not given), the Mean weight came to 18.6 mg in experiment [1] and 15.3 mg in experiment [4]. The same molecule displayed a relative binding affinity (RBA) in experiment [2] of 225.

As for `Oc1ccc(C2=Cc3ccccc3OC2c2ccc(OCCN3CCCCC3)cc2)cc1` (stereo not given), the values for the Mean weight in experiment [1] and in experiment [4] were 11.6 mg and 10.4 mg, respectively. In addition, the relative binding affinity (RBA) in experiment [2] stood at 14; in experiment [3], 4.2.

Regarding `Oc1ccc(C2=Cc3ccc(O)cc3OC2c2ccc(O)cc2)cc1` (stereo not given), the Mean weight in experiment [1] worked out at 44.2 mg; in experiment [4] it was 14.2 mg. This molecule also displayed a relative binding affinity (RBA) in experiment [3] of 2.2.

Turning to `Oc1ccc2c(c1)OC(c1ccc(OCCN3CCCCC3)cc1)C(c1ccccc1)=C2` (stereo not given), the Mean weight in experiment [1] stood at 21.2 mg; in experiment [4] it was 15.2 mg. In addition, the relative binding affinity (RBA) in experiment [2] stood at 13; in experiment [3], 9.5.

For the molecule `O=C(c1ccc(OCCN2CCCC2)cc1)c1c(-c2ccc(O)cc2)sc2cc(O)ccc12`, the Mean weight in experiment [1] amounted to 25.6 mg; in experiment [4], 25.5 mg. Further, the relative binding affinity (RBA) was determined as 6.5 in experiment [2] and 93 in experiment [3].

Take `Oc1ccc(C2=Cc3ccc(O)cc3OC2c2ccc(OCCN3CCCCC3)cc2)cc1` (stereo not given): the Mean weight turned out to be 12.4 mg in experiment [1] and 10.6 mg in experiment [4]. Moreover, the relative binding affinity (RBA) amounted to 2.2 in experiment [2] and 49 in experiment [3].

For `COc1ccc(C2=C(C(=O)c3ccc(OCCN4CCCC4)cc3)c3ccccc3CC2)cc1`, the Mean weight in experiment [1] was determined as 29.1 mg; in experiment [4], 18.6 mg. Also, the relative binding affinity (RBA) came out at 25 in experiment [2] and 8 in experiment [3].
